≈ marks a conversion by molar mass, not a printed value.
Tests used:
Type in all cases: functional
Malme-3M = assay: Cytotoxicity against human MALME-3M cells by MTT assay
How it was run: (§1)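 Human tumour lines (A-549 lung carcinoma, MCF-7 breast carcinoma, HT-29 colon adenocarcinoma, SK-MEL-5 melanoma from an axillary node metastasis, Malme-3M melanoma from a lung metastasis) tested with a standard MTT protocol. Adriamycin served as the positive control. Results are reported as GI50.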

SK-MEL-5 = assay: Cytotoxicity against human SK-MEL-5 cells by MTT assay; how it was run: as §1
A549 = assay: Cytotoxicity against human A549 cells by MTT assay; how it was run: as §1
HT-29 = assay: Cytotoxicity against human HT29 cells by MTT assay; how it was run: as §1
MCF7 = assay: Cytotoxicity against human MCF7 cells by MTT assay; how it was run: as §1

COC1=C(C)C(=O)C(C)(C)C(=O)/C1=C1\C=Cc2ccccc2O1 [DALRUBONE]
GI50 (Malme-3M): 2 µg/mL (≈ 6.44 µM) | GI50 (SK-MEL-5): 0.4 µg/mL (≈ 1.29 µM) | GI50 (A549): 0.2 µg/mL (≈ 0.644 µM) | GI50 (HT-29): 0.02 µg/mL (≈ 0.0644 µM) | GI50 (MCF7): 1 µg/mL (≈ 3.22 µM)

CC(=O)C1=c2oc3c(c2Oc2ccccc21)C(=O)C(C)(C)C(=O)C=3C [PSOROTHAMNONE A]
GI50 (Malme-3M): 60 µg/mL (≈ 178 µM) | GI50 (SK-MEL-5): 20 µg/mL (≈ 59.5 µM) | GI50 (A549): 40 µg/mL (≈ 119 µM) | GI50 (HT-29): 50 µg/mL (≈ 149 µM) | GI50 (MCF7): 60 µg/mL (≈ 178 µM)

COc1cccc2c1C(=O)c1c(O)c3c(c(O)c1C2=O)C[C@@](O)(C(=O)CO)C[C@@H]3O[C@H]1C[C@H](N)[C@H](O)[C@H](C)O1 [DOXORUBICIN]
GI50 (Malme-3M): 0.1 µg/mL (≈ 0.184 µM) | GI50 (SK-MEL-5): 0.03 µg/mL (≈ 0.0552 µM) | GI50 (A549): 0.04 µg/mL (≈ 0.0736 µM) | GI50 (HT-29): 0.06 µg/mL (≈ 0.11 µM) | GI50 (MCF7): 0.2 µg/mL (≈ 0.368 µM)

CC1(C)C(=O)C(=C2C=Cc3ccccc3O2)C(=O)C(C)(C)C1=O [EMORYDONE]
GI50 (Malme-3M): 1 µg/mL (≈ 3.22 µM) | GI50 (SK-MEL-5): 3 µg/mL (≈ 9.67 µM) | GI50 (A549): 3 µg/mL (≈ 9.67 µM) | GI50 (HT-29): 4 µg/mL (≈ 12.9 µM) | GI50 (MCF7): 3 µg/mL (≈ 9.67 µM)

CC1=c2oc3c(c2C(=O)C(C)(C)C1=O)Oc1ccccc1C=3 [PSOROTHAMNONE B]
GI50 (Malme-3M): 40 µg/mL (≈ 136 µM) | GI50 (SK-MEL-5): 40 µg/mL (≈ 136 µM) | GI50 (A549): 30 µg/mL (≈ 102 µM) | GI50 (HT-29): 30 µg/mL (≈ 102 µM) | GI50 (MCF7): 40 µg/mL (≈ 136 µM)

Source: ChEMBL document CHEMBL1155584, “Bioactive compounds from Psorothamnus junceus” (J Nat Prod, 2000)
